How the values were obtained:
[1] = Haemolytic activity in human erythrocytes assessed as induction of hemolysis incubated for 1 hr; assay type: cell-based, Erythrocyte
Outline: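 Human erythrocytes from fresh heparinized blood were suspended at 5 vol% in PBS (pH 7.4), mixed 3:1 with serially diluted compound, and incubated 1 h at 37°C. Controls were no compound and 1 vol% Triton X-100. After centrifugation, supernatant A540 gave % haemolysis relative to the Triton control. HC50 is the mean ± SEM of at least two independent experiments, each run in triplicate.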

[2] = Selectivity index, ratio of HC50 for haemolytic activity in human erythrocytes to IC50 for antimalarial activity against Plasmodium falciparum 3D7 cultured in human O+ erythrocytes; assay type: toxicity, cell-based; conditions: read-out: Selectivity Index
[3] = tested on: Plasmodium falciparum; assay: Antimalarial activity against Plasmodium falciparum 3D7 cultured in human O+ erythrocytes assessed as reduction in parasite growth incubated for 48 hrs by SYBR green I based fluorescence assay; assay type: functional, organism-based; conditions: 3D7, 48 h
Outline: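 Sorbitol-synchronized ring-stage cultures (2% haematocrit, 1% parasitaemia) were exposed to serial dilutions in complete RPMI, top concentration 10 µM, for 48 h. Chloroquine served as positive control and no compound as negative control. Lysis buffer with SYBR Green I (Tris pH 7.5, EDTA, saponin, Triton X-100) was added for 1 h in the dark at 37°C. Fluorescence was read at ex 485/em 530 nm, and IC50 came from sigmoidal curves, checked against Giemsa smears.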

[4] = tested on: Mus musculus; assay: Toxicity in Plasmodium berghei ANKA infected in Swiss-Harlan mouse model of cerebral malaria assessed as induction of mouse death at 30 mg/kg, ip for 4 days dosed 2 hrs post infection and measured 5 days post infection by Giemsa staining based Peter's 4 day test; assay type: organism-based; conditions: in vivo, 120 h
[5] = tested on: Plasmodium berghei; assay: Antimalarial activity against Plasmodium berghei ANKA infected in Swiss-Harlan mouse model of cerebral malaria assessed as time duration for complete mouse mortality at 20 mg/kg, ip for 4 days dosed 2 hrs post infection and measured 5 days post infection by Giemsa staining based Peter's 4 day test (reference value: =<7 days); assay type: functional
Outline: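 Female Swiss mice, 6-8 weeks old, infected IP with 10⁷ P. berghei ANKA parasitized RBCs. Starting 2 h post-infection, 20 mg/kg IP (PBS vehicle; PBS-only controls) every 24 h for four days, n=4. Day-5 parasitemia read from Giemsa-stained tail-blood smears; survival followed until death.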

[6] = tested on: Plasmodium berghei; assay: Antimalarial activity against Plasmodium berghei ANKA infected in Swiss-Harlan mouse model of cerebral malaria assessed as reduction in parasitemia at 20 mg/kg, ip for 4 days dosed 2 hrs post infection and measured 5 days post infection by Giemsa staining based Peter's 4 day test; assay type: functional; design: scale not given: the % may be the effect or the level left
Outline: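 Female Swiss mice (6-8 weeks) were infected IP with 10⁷ P. berghei ANKA-parasitized RBCs. Two hours later, groups (n=4) received 20 mg/kg IP or PBS control, repeated every 24 h for four days. Parasitemia was read on day 5 from Giemsa-stained tail-blood smears, and survival was followed until death.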

[7] = tested on: Mus musculus; assay: Toxicity in Balb/c mouse assessed as effect on creatinine level level at 17.5 mg/kg, iv; conditions: in vivo
[8] = Toxicity in Balb/c mouse at 5.5 to 175 mg/kg, iv for 14 days; assay type: organism-based; conditions: in vivo
Outline: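 Female Balb/c mice, 6-8 weeks old, dosed intravenously in PBS at 175, 55, 17.5 and 5.5 mg/kg. Adverse effects were observed directly for 4 h and mortality for 14 days. LD50 was calculated from survival with the Spearman-Karber equation.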

[9] = tested on: Mus musculus; assay: Toxicity in Plasmodium berghei ANKA infected in Swiss-Harlan mouse model of cerebral malaria assessed as induction of prolonged malaise at 30 mg/kg, ip for 4 days dosed 2 hrs post infection and measured 5 days post infection by Giemsa staining based Peter's 4 day test; assay type: organism-based; conditions: in vivo, 120 h
[10] = tested on: Mus musculus; assay: Toxicity in Balb/c mouse assessed as effect on blood electrochemical balance by measuring sodium level at 20 mg/kg, iv; assay type: organism-based; conditions: in vivo
[11] = tested on: Mus musculus; assay: Toxicity in Balb/c mouse assessed as effect on urea nitrogen level level at 20 mg/kg, iv; assay type: organism-based; conditions: in vivo
[12] = tested on: Mus musculus; assay: Toxicity in Balb/c mouse assessed as effect on blood electrochemical balance by measuring potassium level at 20 mg/kg, iv; assay type: organism-based; conditions: in vivo
[13] = tested on: Mus musculus; assay: Toxicity in Balb/c mouse assessed as effect on blood electrochemical balance by measuring chloride level at 20 mg/kg, iv; assay type: organism-based; conditions: in vivo
[14] = tested on: Plasmodium falciparum; assay: Antimalarial activity against […] Plasmodium falciparum MRC2 cultured in human O+ erythrocytes assessed as reduction in parasite growth incubated for 48 hrs by SYBR green I based fluorescence assay; assay type: functional, organism-based; conditions: MRC2, 48 h
Outline: (§1)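 Sorbitol-synchronized ring-stage cultures (2% haematocrit, 1% parasitaemia) exposed for 48 h to serial dilutions in complete RPMI, top concentration 10µM. CQ was the positive control and drug-free wells the negative control. Growth was read by SYBR Green I lysis buffer, 1 h at 37°C in the dark, fluorescence ex 485/em 530 nm. IC50 came from sigmoidal curve fits, checked by Giemsa smears.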

[15] = tested on: Mus musculus; assay: Toxicity in Balb/c mouse assessed as effect on ALT level level at 20 mg/kg, iv; assay type: organism-based; conditions: in vivo
[16] = tested on: Mus musculus; assay: Toxicity in Balb/c mouse assessed as effect on AST level level at 20 mg/kg, iv; assay type: organism-based; conditions: in vivo
[17] = tested on: Plasmodium falciparum; assay: Antimalarial activity against […] Plasmodium falciparum RKL9 cultured in human O+ erythrocytes assessed as reduction in parasite growth incubated for 48 hrs by SYBR green I based fluorescence assay; assay type: functional, organism-based; conditions: RKL9, 48 h; outline: as §1

CCCCCCCCN(Cc1ccccc1)C(=O)C(CCCCNC(=O)OC(C)(C)C)NC(=O)OC(C)(C)C (stereo not given)
HC50 at 1 h [1]: 564 µM | selectivity ratio [2]: 141 | IC50 [3]: 4000 nM

CCCCCCN(Cc1cccc2ccccc12)C(=O)C(CCCCNC(=O)OC(C)(C)C)NC(=O)OC(C)(C)C.O=C(O)C(F)(F)F.O=C(O)C(F)(F)F (stereo not given)
Activity [4]: Toxic | HC50 at 1 h [1]: 850 µM | Time [5]: 12 days | selectivity ratio [2]: 850 | Activity [6]: 60% | Activity [7]: Non-Toxic | LD50 at 336 h [8]: 98 mg/kg | IC50 [3]: 1000 nM | Activity [9]: Toxic | Activity [10]: Non-Toxic | Activity [11]: Non-Toxic | Activity [12]: Non-Toxic | Activity [13]: Non-Toxic | IC50 [14]: 5 µM | Activity [15]: Non-Toxic | Activity [16]: Non-Toxic | IC50 [17]: 1400 nM

CCCCCCN(Cc1ccccc1)C(=O)C(CCCCNC(=O)OC(C)(C)C)NC(=O)OC(C)(C)C (stereo not given)
HC50 at 1 h [1]: > 1000 µM | IC50 [3]: > 5000 nM

CCCCCCCCN(Cc1cccc2ccccc12)C(=O)C(CCCCNC(=O)OC(C)(C)C)NC(=O)OC(C)(C)C (stereo not given)
HC50 at 1 h [1]: 96 µM | selectivity ratio [2]: 32 | IC50 [3]: 3000 nM

Reference: ChEMBL document CHEMBL4138068, “Aryl-alkyl-lysines: small molecular membrane-active antiplasmodial agents” (Medchemcomm, 2017)
